Data from ChEMBL document CHEMBL4334468, “Exploring Mitochondria-Mediated Intrinsic Apoptosis by New Phytochemical Entities: An Explicit Observation of Cytochrome c Dynamics on Lung and Melanoma Cancer Cells” (J Med Chem, 2019).
Active and inactive are the calls of the source. The calls are words filed in the database; no cut-off is given here.

Tests used:
A-375 [1] = test: Cytotoxicity in human A375 cells assessed as reduction in cell viability incubated for 24 hrs by MTT assay; type: functional, cell-based
How it was run: (§1)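 MTT viability assay on A375 melanoma, A549 lung adenocarcinoma and WI-38 normal lung fibroblast cells after 24 and 48 h treatment. IC50 values are in µM, expressed as mean ± SD.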

A-375 [2] = test: Cytotoxicity in human A375 cells assessed as reduction in cell viability incubated for 48 hrs by MTT assay; type: functional, cell-based; how it was run: as §1
A549 [3] = test: Cytotoxicity in human A549 cells assessed as reduction in cell viability incubated for 24 hrs by MTT assay; type: functional, cell-based; how it was run: as §1
A549 [4] = test: Cytotoxicity in human A549 cells assessed as reduction in cell viability incubated for 48 hrs by MTT assay; type: functional, cell-based; how it was run: as §1
WI-38 [5] = test: Cytotoxicity in human WI38 cells assessed as reduction in cell viability incubated for 24 hrs by MTT assay; type: cell-based; details: wi-38; how it was run: as §1
WI-38 [6] = test: Cytotoxicity in human WI38 cells assessed as reduction in cell viability incubated for 48 hrs by MTT assay; type: cell-based; how it was run: as §1
[7] = Antioxidant activity assessed as DPPH radical scavenging activity at 1 to 1000 ug/ml incubated for 30 mins by spectrophotometry; type: functional
[8] = Antioxidant activity at 1 to 1000 ug/ml incubated for 90 mins by FRAP assay; type: functional
[9] = Antioxidant activity assessed as hydroxyl radical scavenging activity at 1 to 1000 ug/ml incubated for 1 hr; type: functional
A549 [10] = test: Induction of GSH depletion in human A549 cells by fluorimetry; type: functional, cell-based
A-375 [11] = test: Induction of GSH depletion in human A375 cells by fluorimetry; type: functional, cell-based
[12] = Homo sapiens, A549, 24 h, read-out: IC50
[13] = Homo sapiens, A549, 48 h, read-out: IC50
[14] = Homo sapiens, A-375, 24 h, read-out: IC50
[15] = Homo sapiens, A-375, 48 h, read-out: IC50
[16] = Homo sapiens, WI-38, 48 h, read-out: IC50

SMILES | IC50 (A-375 [1]; a-375) | IC50 (A-375 [2]; a-375) | IC50 (A549 [3]; [12]) [µM] | IC50 (A549 [4]; [13]) [µM] | IC50 (WI-38 [5]) | IC50 (WI-38 [6]; wi-38) | IC50 (A-375 [1]; [14]) [µM] | IC50 (A-375 [2]; [15]) [µM] | IC50 (WI-38 [6]; [16]) [µM] | IC50 (A549 [3]; a549) | IC50 (A549 [4]; a549) | Activity [7] | Activity [8] | Activity [9] | Activity (A549 [10]) | Activity (A-375 [11])
COc1cc(C2Oc3cc(-c4cc(=O)c5c(O)cc(O)cc5o4)ccc3OC2/C=C2/C(=O)ON(c3ccccc3)C2C)ccc1O (stereo unspecified) | Not Active | Not Active | 83 | 71.5 | Non-Toxic | Non-Toxic | – | – | – | – | – | – | – | – | – | –
COc1cc(C2Oc3cc(-c4cc(=O)c5c(O)cc(O)cc5o4)ccc3OC2/C=C2/C(=O)ONC2C(F)(F)F)ccc1O (stereo unspecified) | – | – | 2.1 | 16.4 | Non-Toxic | – | 2 | 0.83 | 95 | – | – | – | – | – | – | –
COc1cc(C2Oc3cc(-c4cc(=O)c5c(O)cc(O)cc5o4)ccc3OC2c2cc(C(C)(C)O)on2)ccc1O (stereo unspecified) | – | – | 4.8 | 2.9 | Non-Toxic | Non-Toxic | 1.43 | 0.65 | – | – | – | – | – | – | – | –
COc1cc(C2Oc3cc(-c4cc(=O)c5c(O)cc(O)cc5o4)ccc3OC2/C=C2/C(=O)ON(C)C2C)ccc1O (stereo unspecified) | – | – | 4.5 | 3.8 | Non-Toxic | – | 3.1 | 2.4 | 68 | – | – | – | – | – | – | –
COc1cc(C2Oc3cc(-c4cc(=O)c5c(O)cc(O)cc5o4)ccc3OC2c2cc(CO)on2)ccc1O (stereo unspecified) | Not Active | – | – | – | Non-Toxic | Non-Toxic | – | 74.9 | – | Not Active | Not Active | – | – | – | – | –
COc1cc(C2Oc3cc(-c4cc(=O)c5c(O)cc(O)cc5o4)ccc3OC2/C=C2/C(=O)ONC2c2ccc(C)cc2)ccc1O (stereo unspecified) | – | – | 12.7 | 9 | Non-Toxic | Non-Toxic | 9.2 | 6.7 | – | – | – | – | – | – | – | –
COc1cc(C2Oc3cc(-c4cc(=O)c5c(O)cc(O)cc5o4)ccc3OC2c2cc(C(=O)NS(=O)(=O)c3ccc(Cl)cc3)on2)ccc1O (stereo unspecified) | – | – | 8.7 | 6.6 | Non-Toxic | – | 6.2 | 4.2 | 54.6 | – | – | – | – | – | – | –
CCCC1NOC(=O)/C1=C/C1Oc2ccc(-c3cc(=O)c4c(O)cc(O)cc4o3)cc2OC1c1ccc(O)c(OC)c1 (stereo unspecified) | – | – | – | – | Non-Toxic | Non-Toxic | 92.7 | 60 | – | Not Active | Not Active | – | – | – | – | –
COc1cc(C2Oc3cc(-c4cc(=O)c5c(O)cc(O)cc5o4)ccc3OC2CO)ccc1O (stereo unspecified) | – | – | 88.6 | 68 | Non-Toxic | Non-Toxic | 71.6 | 49.2 | – | – | – | inactive | inactive | inactive | inactive | inactive
COc1cc(C2Oc3cc(-c4cc(=O)c5c(O)cc(O)cc5o4)ccc3OC2c2cc(C(=O)NC3CCCCC3)on2)ccc1O (stereo unspecified) | – | – | 80 | 14.5 | Non-Toxic | Non-Toxic | 66.8 | 28.8 | – | – | – | – | – | – | – | –
COc1cc(C2Oc3cc(-c4cc(=O)c5c(O)cc(O)cc5o4)ccc3OC2c2cc(C(=O)Nc3ccc(C(F)(F)F)cc3)on2)ccc1O (stereo unspecified) | – | – | 3.6 | 0.76 | Non-Toxic | Non-Toxic | 4 | 0.95 | – | – | – | – | – | – | – | –
